Experiments:
[1] = test system: H3K27me3; conditions: mutant EZH2-bearing lymphoma cells; cited from earlier work
[2] = test system: MDA-MB-231 cells; test: Number of analyzed nuclei; type: cell-based; conditions: MDA-MB-231, 3 days, maximal effect, concentration not given
In short: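 Proliferation was read from the same 3-day high-content assay in 384-well plates at 37 °C, 5% CO2. Nuclei were counted in the Hoechst (4 µg/mL) DNA channel. Segmentation used a gray-level threshold and minimum/maximum nuclear diameter set on DMSO-treated controls, which excluded debris. Total nuclei per well served as cell number and were expressed as % of DMSO control, in triplicate.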

[3] = test system: H3K27me3; test: H3K27me3 HCA assay, MDA-MB-231 cells, 384-well format; type: cell-based; conditions: MDA-MB-231, 3 days
In short: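 MDA-MB-231 cells were plated in 384-well plates 24 h before compound, diluted in medium from a 10 mM DMSO stock (final DMSO ≤0.6%). Treatment was 3 µM over a time course or a concentration series for 3 days, at 37 °C, 5% CO2. H3K27me3 immunofluorescence used PFA fixation and Triton permeabilization, primary antibody 16 h at 4 °C, plus Hoechst. Confocal imaging averaged about 1500–2000 nuclei; triplicates, % of DMSO control.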

Structure (SMILES)	time at which loss of H3K27me3 was apparent [1]	time required for full effects on H3K27me3 [1]	cell number, % of DMSO control [2]	global H3K27me3 level at maximum reduction, % of DMSO control [3]
Cc1cc(C)c(CNC(=O)c2cc(-c3ccc(CN4CCOCC4)cc3)cc3c2cnn3C2CCCC2)c(=O)[nH]1 [EPZ005687]	24 h	up to 5 days		
Nc1nccc2c1ncn2C1C=C(CO)C(O)C1O (stereo not shown) [DZNep, 3-deazaneplanocin A]			45%	65%

From publication PMC4361481 (Journal of Biomolecular Screening, 2015)
